HDAC3 inh – HDAC3 deacetylase inhibitors, primary screen, biochemical, fluorescence, cell-free homogeneous; recombinant HDAC3, fluorogenic peptide/trypsin coupled; Histone deacetylase 3 (Homo sapiens), O15379; 320,000 tested, 0.15% active; inhibition, % at 8.3 µM; in the data active = inhibition above about 26%, passing the limit was not always enough; inconclusive = no clear call, values can overlap the other calls
Rtt109 Vps75 – inhibitors of C. albicans Rtt109/Vps75 HAT, primary screen, biochemical, ThioGlo CoA-SH fluorescence, plate reader. purified Rtt109/Vps75, 4 h. inhibition, % at 34.9 µM. 330,000 tested, 0.16% active. AID 540336, 2011;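 active = inhibition of at least 50% in every replicate; inconclusive = best replicate reaches 50% inhibition but some replicates fall short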
ALR H2O2 inh – inhibitors of human ALR sulfhydryl oxidase, primary screen, biochemical, H2O2 detection, HRP-luminol luminescence, single point; FAD-linked sulfhydryl oxidase ALR (Homo sapiens), P55789; purified ALR, DTT oxidation; inhibition, % (no concentration beside the values); 290,000 tested, 3.8% active; AID 485317, 2010;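 active = mean replicate inhibition above about 79%, with every replicate also reaching it, limit read from the data; inconclusive = only one of the two criteria met; inactive = mean below limit and not every replicate reaching it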
UCH37 DUB inh – inhibitors of human UCH37 deubiquitinase, primary screen, biochemical, Ub-AMC cleavage, fluorescence | 330,000 tested, 0.33% active | purified proteasome/UCH37 | inhibition, % (concentration not given with the values);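 active = mean inhibition over replicate wells above about 20%, limit read from the data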;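 note: 0% = compound-free wells with enzyme and 100% = wells lacking proteasome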
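system = Proteasome-associated human UCH37 deubiquitinase | amount = 0.15 nM proteasome as dispensed | medium = pH 7.4 Tris-HCl (50 mM) with ovalbumin, ATP-MgCl2, DTT | incubation = 30 min preincubation with enzyme, 25 min cleavage at room temperature | detection = AMC fluorescence 355/460 nm | read-out basis = percent inhibition | controls = no-proteasome and no-compound wells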
FAS TE block – FAS thioesterase domain inhibitors, primary screen, biochemical, fluorescence intensity, uHTS | Fatty acid synthase (Homo sapiens), P49327 | recombinant FAS-TE, OMFH fluorogenic substrate, fluorescence endpoint | inhibition, % at 15 µM | 360,000 tested, 0.67% active | AID 602261, 2012;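 active = compounds whose normalised, plate-corrected inhibition of enzyme fluorescence in the single-dose primary screen is 50% or more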;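 note: 0% = DMSO with enzyme and 100% = substrate without enzyme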
PfM18AAP inh – PfM18AAP inhibitors, malaria aminopeptidase, primary screen, biochemical, QFRET, recombinant enzyme | M18 aspartyl aminopeptidase (Plasmodium falciparum 3D7) | H-Glu-NHMec fluorogenic cleavage | inhibition, % at 7.35 µM | 290,000 tested, 1.2% active | AID 1822, 2009;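 active = inhibition above the campaign mean inhibition over all tested compounds plus 3 SD, cut at about 28% in these data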;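 note: 0% = plate median of test compound wells and 100% = 2 mM ZnCl2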
Starred values were filed as active, the others as inactive; i = inactive; ? = inconclusive; / = not tested or not shown. Compounds with a hit are over-represented: about 4.6% of the library has one in this group of screens.

SMILES	HDAC3 inh	Rtt109 Vps75	ALR H2O2 inh	UCH37 DUB inh	FAS TE block	PfM18AAP inh
CNC(=O)c1ccc(-c2sc3nc(N4CCOCC4)c4c(c3c2N)CC(C)(C)OC4)o1	-9.3	6.3	99.1*	-425.0	0.5	4.1
Br/C(C=NN1CCN(c2ccccc2)CC1)=C\c1ccccc1	/	/	/	4.4	/	/
CC(=NNC(=O)c1ccc(Cl)cc1)c1ccc(Br)s1	/	/	/	2.6	/	/
COc1ccccc1/C=C/C(=O)NCC(=O)NN=C(C)c1ccc(Cl)cc1	/	/	/	-13.3	/	/
CCOc1cccc2cc(-c3csc(NC(=O)CCC(=O)N4CCC(C)CC4)n3)c(=O)oc12	-6.3	9.8	-0.3	i	-56.1	-16.8
CCC(C)S(=O)(=O)c1snnc1C (stereo unspecified)	-4.3	7.7	-0.6	30.8*	-6.2	3.2
COC1(NC(=O)c2ccccc2)C(C)=CC(=O)C=C1C	-1.1	-3.0	-4.4	2.7	-5.5	-12.8
COc1ccc(N(CC(=O)N/N=C/c2ccc(N(C)C)cc2)S(=O)(=O)c2ccccc2)cc1	4.3	-2.0	-4.9	/	11.6	2.0
CC(CCc1ccccc1)NC(=O)CN1CCN(Cc2ccccc2)C1=O (stereo unspecified)	-1.2	3.3	-3.7	0.0	-2.9	3.4
CC(CC(=O)N1CCN(C=O)CC1)=NNC(=O)c1cc2ccccc2cc1O	/	/	/	-4.4	/	/
CC(=O)N1CCN(c2ccc(NCc3cccc(C)c3)cc2)CC1	1.5	2.9	99.2*	1.4	-8.2	/
CCN(CC)c1ccc(Nc2cc3n(c(=O)n2)CCc2cc(OC)c(OC)cc2-3)cc1	2.7	-0.9	99.8*	6.7	-0.3	-20.2
Nc1nonc1-n1nnc(C(=O)NN=Cc2ccc(Br)cc2)c1CN1CCOCC1	/	/	/	5.1	/	/
CCn1c(SCC(=O)NCCc2ccccc2)nnc1-c1cccs1	0.7	-9.8	-0.5	1.3	-3.7	-7.9
CCOc1cc(C=NNC(=O)COc2ccc(C)cc2)ccc1OC(=O)c1cccs1	/	/	/	0.5	/	/
CCOC(=O)/C=C/c1nc(C(=O)OCC)c(C)c(=O)[nH]1	19.8	-1.2	96.9*	/	-4.0	-7.2
CCN(CC)c1ccc(C2C(C(C)=O)C(=O)CC(C)(O)C2C(C)=O)cc1 (stereo unspecified)	-8.2	-4.2	98.7*	1.6	-14.2	25.9
CN(C)c1ccc(CNc2ccc3c(c2)ncn3C)cc1	6.9	/	99.5*	-1.7	/	0.0
COc1cc(/C=C2/C(=O)N(c3ccc(C)c(C)c3)N=C2C)cc([N+](=O)[O-])c1O	2.9	8.8	44.8	7.6	-7.0	10.1
CC1=Nc2cccc3cccc(c23)N1C	1.3	-4.7	99.1*	9.2	-11.1	12.1
COc1ccc(S(=O)(=O)Nc2nc3ccccc3nc2Nc2cccc(C(=O)O)c2)cc1	-21.7	9.3	97.5*	9.3	-4.5	8.3
Cc1cc([N+](=O)[O-])nn1CC(=O)N1CCc2ccccc2C1	4.6	-2.2	-6.1	3.9	41.4	1.9
O=C(Oc1ccc(C(=S)N2CCOCC2)cc1)c1ccccc1F	-0.4	-2.9	12.1	4.8	0.4	29.3*
COc1cc(/C=N/N=C2/NC(=O)C(c3ccccc3)S2)ccc1O (stereo unspecified)	?	5.6	98.6*	/	-13.9	20.3
COc1ccc(C(=O)CCC(=O)N2CCN(c3ccccc3)CC2)cc1	/	-5.2	/	5.8	-1.3	3.6
SMILES	HDAC3 inh	Rtt109 Vps75	ALR H2O2 inh	UCH37 DUB inh	FAS TE block	PfM18AAP inh
Cc1ccc2nc(-c3ccccc3)cn2c1	-20.9	-3.5	37.9	-7.7	-8.4	-12.4
O=c1oc2ccc(Cl)cc2nc1/C=C(\O)c1cccs1	3.0	/	-4.6	5.4	-33.9	6.6
CCC(Cc1ccccc1)=NNC(=O)c1cc([N+](=O)[O-])cc([N+](=O)[O-])c1	/	/	/	1.3	/	/
CC(=NNC(=O)C1COc2ccccc2O1)c1cc2ccccc2o1 (stereo unspecified)	/	/	/	0.5	/	/
Cc1ccc(NC(=O)N2CCC(NC(=O)C(C)(C)C)CC2)cc1	-6.3	4.8	-4.4	1.7	-4.6	1.8
O=C1c2cccc3cccc(c23)C(=O)C1(O)O	4.5	-4.8	99.1*	8.3	-3.3	/
CCN(CC)c1ccc(CNc2ccc3c(c2)ncn3C(C)(C)C)cc1	2.1	1.9	98.8*	0.0	-7.9	26.0
O=C(Cc1cccs1)N1CCN=C1SCc1ccccc1F	1.2	12.0	99.2*	3.2	-4.6	2.6
C=CCn1c(-c2cccc([N+](=O)[O-])c2)n[nH]c1=S	7.8	-8.3	96.2*	4.5	-6.4	24.2
O=C(NCc1ccccn1)C(=NO)c1ccccc1	/	/	/	6.0	/	/
CN(C)c1ccc(NC(=O)CN2CCC(N3CCCCC3)CC2)cc1	-5.9	-7.5	99.3*	1.8	-1.4	-4.4
S=c1[nH]nc(COc2ccccc2)n1N=Cc1ccc(Cl)cc1Cl	/	/	/	9.0	/	/
CC(=O)C(=NNc1ccc(C)cc1)N1CCOCC1	/	/	/	10.5	/	/
CCOC(=O)[C@H]1O[C@@H]1C(=O)N[C@@H](CC(C)C)C(=O)NCCC(C)C	-7.4	7.1	86.5*	0.3	-0.7	3.4
COc1cccc(C(C[N+](=O)[O-])c2c(C)[nH]n(-c3ccccc3)c2=O)c1 (stereo unspecified)	4.8	-1.9	-27.2	/	-1.2	39.2*
CC(C(=O)NC1C=CS(=O)(=O)C1)N1C(=O)/C(=C/c2cccc(Cl)c2)SC1=S (stereo unspecified)	-0.3	?	34.2	9.6	12.4	18.7
O=C(NN=Cc1cn(Cc2ccccc2)c2ccccc12)c1ccncc1	/	/	/	8.2	/	/
Cc1c(C=NNc2ccc([N+](=O)[O-])cn2)c2ccccc2n1Cc1ccccc1	/	/	/	9.5	/	/
CCNC(=O)C1CN(S(=O)(=O)c2ccccc2)CCN1S(=O)(=O)c1ccccc1 (stereo unspecified)	1.4	-5.5	-2.3	-0.2	-8.1	-2.9
CC(=NN=Cc1cccc(F)c1)c1nnn(-c2nonc2N)c1C	/	/	/	1.9	/	/
c1ccc(N/N=C(\Cc2ncc[nH]2)c2ccccc2)cc1	-0.4	1.6	98.7*	/	3.2	8.9
C[N+](C)=C1SCC(C)(C=NO)S1 (stereo unspecified)	/	/	/	0.5	/	/
COc1ccc2nc(NNC(=O)COc3ccccc3)sc2c1	1.1	5.1	-22.6	-0.4	-4.0	38.3*
Cc1onc(-c2ccccc2Cl)c1C(=O)N1CCN=C1SCc1cccnc1	-4.8	-19.5	98.6*	2.3	-4.5	1.7
